Test results taken from ChEMBL document CHEMBL1122275, “1,3-dipalmitoylglycerol ester of chlorambucil as a lymphotropic, orally administrable antineoplastic agent” (J Med Chem, 1983).
“And” between values parts separate entries of the source, which are not always exact repeats. Equal values may be shown once.

What was measured:
[1] = tested on: Mus musculus; experiment: Antitumor a dose 0.052 […] against ip inoculated P388 leukemia in CDF1 mice; assay type: functional
Summary of the method: (§1)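 Groups of six male CDF1 mice (18-22 g) were inoculated ip on day 0 with 1×10^6 viable P388 ascites cells from DBA/2 passage, suspended in chilled 0.9% saline. Drugs were suspended in 0.3% hydroxypropylcellulose in saline and given ip daily for 4 days starting at 24 h. Survival was followed to day 40. T/C = treated/control MST ×100, with 24 controls. BWC = mean weight change from day 1 to day 5.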

[2] = tested on: Mus musculus; experiment: Antitumor a dose 0.11 […] against po inoculated P388 leukemia in CDF1 mice; assay type: functional
Summary of the method: (§2)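 Male CDF1 mice (18-22 g; 6 per dose, 24 controls) received 10^6 viable P388 cells sc on day 0. Drugs in 0.3% hydroxypropylcellulose/saline were given ip or orally, daily for 4 days from 24 h and again on day 10. Survival was followed to day 40. T/C = MST ratio ×100. BWC covers day 1 to day 5. Toxicity was judged by NCI norms.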

[3] = tested on: Mus musculus; experiment: Antitumor activity measured as T/C at 0.23 […] dose against po inoculated P388 leukemia in CDF1 mice; Toxic; assay type: functional, organism-based; summary of the method: as §2
[4] = tested on: Mus musculus; experiment: Antitumor activity measured as Body weight change (BWC) between day 1 and 5 at 0.052 […] dose against sc inoculated P388 leukemia in CDF1 mice; assay type: functional; summary of the method: as §2
[5] = tested on: Mus musculus; experiment: Antitumor activity measured as T/C at 0.035 […] dose against ip inoculated P388 leukemia in CDF1 mice; assay type: functional; summary of the method: as §1
[6] = tested on: Mus musculus; experiment: Antitumor activity measured as Body weight change (BWC) between day 1 and 5 at 0.035 […] dose against sc inoculated P388 leukemia in CDF1 mice; assay type: functional; summary of the method: as §2
[7] = tested on: Mus musculus; experiment: Antitumor activity measured as Body weight change (BWC) between day 1 and 5 at 0.069 […] dose against ip inoculated P388 leukemia in CDF1 mice; assay type: functional; summary of the method: as §1
[8] = tested on: Mus musculus; experiment: Antitumor activity measured as Body weight change (BWC) between day 1 and 5 at 0.11 […] dose against po inoculated P388 leukemia in CDF1 mice; assay type: functional; summary of the method: as §2
[9] = tested on: Mus musculus; experiment: Antitumor activity measured as Body weight change (BWC) between day 1 and 5 at 0.069 […] dose against sc inoculated P388 leukemia in CDF1 mice; assay type: functional; summary of the method: as §2
[10] = tested on: Mus musculus; experiment: Antitumor a dose 0.23 […] against po inoculated P388 leukemia in CDF1 mice; Toxic; assay type: toxicity, organism-based; details: in vivo; summary of the method: as §2
[11] = tested on: Mus musculus; experiment: Antitumor activity measured as T/C at 0.069 […] dose against ip inoculated P388 leukemia in CDF1 mice; assay type: functional; summary of the method: as §1
[12] = tested on: Mus musculus; experiment: Antitumor activity measured as Body weight change (BWC) between day 1 and 5 at 0.035 […] dose against ip inoculated P388 leukemia in CDF1 mice; assay type: functional; summary of the method: as §1
[13] = tested on: Mus musculus; experiment: Antitumor activity measured as T/C at 0.11 […] dose against po inoculated P388 leukemia in CDF1 mice; assay type: functional; summary of the method: as §2
[14] = tested on: Mus musculus; experiment: Antitumor a dose 0.035 nmol/Kg against ip inoculated P388 leukemia in CDF1 mice; assay type: functional; summary of the method: as §1
[15] = tested on: Mus musculus; experiment: Antitumor a dose 0.069 […] against ip inoculated P388 leukemia in CDF1 mice; assay type: functional; summary of the method: as §1
[16] = tested on: Mus musculus; experiment: Antitumor a dose 0.17 […] against po inoculated P388 leukemia in CDF1 mice; assay type: functional; summary of the method: as §2
[17] = tested on: Mus musculus; experiment: Antitumor activity measured as T/C at 0.17 […] dose against po inoculated P388 leukemia in CDF1 mice; assay type: functional; summary of the method: as §2
[18] = tested on: Mus musculus; experiment: Antitumor activity measured as Body weight change (BWC) between day 1 and 5 at 0.17 […] dose against po inoculated P388 leukemia in CDF1 mice; assay type: functional; summary of the method: as §2
[19] = tested on: Mus musculus; experiment: Antitumor activity measured as Body weight change (BWC) between day 1 and 5 at 0.052 […] dose against ip inoculated P388 leukemia in CDF1 mice; assay type: functional; summary of the method: as §1
[20] = tested on: Mus musculus; experiment: Antitumor a dose 0.035 nmol/kg against ip inoculated P388 leukemia in CDF1 mice; assay type: functional; summary of the method: as §1
[21] = tested on: Mus musculus; experiment: Antitumor activity measured as T/C at 0.052 […] dose against ip inoculated P388 leukemia in CDF1 mice; assay type: functional; summary of the method: as §1
[22] = tested on: Mus musculus; experiment: Antitumor a dose 0.11 […] against po inoculated P388 leukemia in CDF1 mice; Toxic; assay type: toxicity, organism-based; details: in vivo; summary of the method: as §2
[23] = tested on: Mus musculus; experiment: Antitumor a dose 0.033 nmol/Kg against ip inoculated P388 leukemia in CDF1 mice; assay type: functional; summary of the method: as §1
[24] = tested on: Mus musculus; experiment: Antitumor activity measured as Body weight change (BWC) between day 1 and 5 at 0.066 […] dose against sc inoculated P388 leukemia in CDF1 mice; assay type: functional; summary of the method: as §2
[25] = tested on: Mus musculus; experiment: Antitumor a dose 0.033 nmol/kg against ip inoculated P388 leukemia in CDF1 mice; assay type: functional; summary of the method: as §1
[26] = tested on: Mus musculus; experiment: Antitumor activity measured as Body weight change (BWC) between day 1 and 5 at 0.033 […] dose against ip inoculated P388 leukemia in CDF1 mice; assay type: functional; summary of the method: as §1
[27] = tested on: Mus musculus; experiment: Antitumor a dose 0.050 […] against ip inoculated P388 leukemia in CDF1 mice; assay type: functional; summary of the method: as §1
[28] = tested on: Mus musculus; experiment: Antitumor a dose 0.16 […] against po inoculated P388 leukemia in CDF1 mice; Toxic; assay type: toxicity, organism-based; details: in vivo; summary of the method: as §2
[29] = tested on: Mus musculus; experiment: Antitumor a dose 0.066 […] against ip inoculated P388 leukemia in CDF1 mice; Toxic; assay type: toxicity, organism-based; details: in vivo; summary of the method: as §2
[30] = tested on: Mus musculus; experiment: Antitumor activity measured as Body weight change (BWC) between day 1 and 5 at 0.050 […] dose against sc inoculated P388 leukemia in CDF1 mice; assay type: functional; summary of the method: as §2
[31] = tested on: Mus musculus; experiment: Antitumor activity measured as T/C at 0.066 […] dose against po inoculated P388 leukemia in CDF1 mice; assay type: functional; summary of the method: as §2
[32] = tested on: Mus musculus; experiment: Antitumor activity measured as T/C at 0.066 […] dose against ip inoculated P388 leukemia in CDF1 mice; Toxic; assay type: toxicity, organism-based; details: in vivo; summary of the method: as §2
[33] = tested on: Mus musculus; experiment: Antitumor activity measured as Body weight change (BWC) between day 1 and 5 at 0.033 […] dose against sc inoculated P388 leukemia in CDF1 mice; assay type: functional; summary of the method: as §2
[34] = tested on: Mus musculus; experiment: Antitumor a dose 0.066 […] against ip inoculated P388 leukemia in CDF1 mice; assay type: functional; summary of the method: as §1
[35] = tested on: Mus musculus; experiment: Antitumor activity measured as Body weight change (BWC) between day 1 and 5 at 0.066 […] dose against ip inoculated P388 leukemia in CDF1 mice; assay type: functional; summary of the method: as §1
[36] = tested on: Mus musculus; experiment: Antitumor activity measured as Body weight change (BWC) between day 1 and 5 at 0.050 […] dose against ip inoculated P388 leukemia in CDF1 mice; assay type: functional; summary of the method: as §1
[37] = tested on: Mus musculus; experiment: Antitumor activity measured as T/C at 0.066 […] dose against ip inoculated P388 leukemia in CDF1 mice; assay type: functional; summary of the method: as §1
[38] = tested on: Mus musculus; experiment: Antitumor activity measured as T/C at 0.11 […] dose against po inoculated P388 leukemia in CDF1 mice; Toxic; assay type: toxicity, organism-based; details: in vivo; summary of the method: as §2
[39] = tested on: Mus musculus; experiment: Antitumor activity measured as T/C at 0.033 […] dose against ip inoculated P388 leukemia in CDF1 mice; assay type: functional; summary of the method: as §1
[40] = tested on: Mus musculus; experiment: Antitumor a dose 0.066 […] against po inoculated P388 leukemia in CDF1 mice; assay type: functional; summary of the method: as §2
[41] = tested on: Mus musculus; experiment: Antitumor activity measured as Body weight change (BWC) between day 1 and 5 at 0.066 […] dose against po inoculated P388 leukemia in CDF1 mice; assay type: functional; summary of the method: as §2
[42] = tested on: Mus musculus; experiment: Antitumor activity measured as T/C at 0.16 […] dose against po inoculated P388 leukemia in CDF1 mice; Toxic; assay type: toxicity, organism-based; details: in vivo; summary of the method: as §2
[43] = tested on: Mus musculus; experiment: Antitumor activity measured as T/C at 0.050 […] dose against ip inoculated P388 leukemia in CDF1 mice; assay type: functional; summary of the method: as §1

CCCCCCCCCCCCCCCC(=O)OCC(COC(=O)CCCCCCCCCCCCCCC)OC(=O)CCCc1ccc(N(CCCl)CCCl)cc1
MST [1]: 22 days and 21.5 days
MST [2]: 24.5 days
T/C [3]: Toxic
BWC [4]: -2.55 g
T/C [5]: 170% and 141%
BWC [6]: -2.35 g
BWC [7]: -2.6 g
BWC [8]: -3.5 g
BWC [9]: -3.95 g
MST [10]: Toxic
T/C [11]: 265% and 162%
BWC [12]: -1.6 g
T/C [13]: 168%
MST [14]: 20.5 days
MST [15]: 26.5 days and 23.5 days
MST [16]: 34 days
T/C [17]: 234%
BWC [18]: -3.9 g
BWC [19]: -2 g
MST [20]: 17 days
T/C [21]: 220% and 148%

O=C(O)CCCc1ccc(N(CCCl)CCCl)cc1 [CHLORAMBUCIL]
MST [22]: Toxic
MST [23]: 19.5 days
BWC [24]: -3.95 g
MST [25]: 16.9 days
BWC [26]: -2.2 g
MST [27]: 19.5 days and 21.5 days
MST [28]: Toxic
MST [29]: Toxic
BWC [30]: -2.95 g
T/C [31]: 155%
T/C [32]: Toxic
BWC [33]: -2.55 g
MST [34]: 23 days
BWC [35]: -3.4 g
BWC [36]: -2.9 g
T/C [37]: 230%
T/C [38]: Toxic
T/C [39]: 169% and 134%
MST [40]: 22.5 days
BWC [41]: -4.15 g
T/C [42]: Toxic
T/C [43]: 195% and 148%
